Measurements taken from ChEMBL document CHEMBL1126322, “Renin inhibitors containing alpha-heteroatom amino acids as P2 residues” (J Med Chem, 1992).

What was measured:
[1] = Inhibitory activity against monkey renin in vitro.
Bos taurus = organism: Bos taurus; assay: Selectivity ratio towards cathepsin D over renin
How it was run: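 Ratio of cathepsin D IC50 to monkey plasma renin IC50. […] Cathepsin D IC50 from bovine hemoglobin hydrolysis at pH 3.2, 37 °C, A280.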

Cathepsin D = target: T1, Cathepsin D (Bos taurus, UniProt P80209); assay: Inhibitory activity against bovine cathepsin D
T1 sequence (P80209 whole entry): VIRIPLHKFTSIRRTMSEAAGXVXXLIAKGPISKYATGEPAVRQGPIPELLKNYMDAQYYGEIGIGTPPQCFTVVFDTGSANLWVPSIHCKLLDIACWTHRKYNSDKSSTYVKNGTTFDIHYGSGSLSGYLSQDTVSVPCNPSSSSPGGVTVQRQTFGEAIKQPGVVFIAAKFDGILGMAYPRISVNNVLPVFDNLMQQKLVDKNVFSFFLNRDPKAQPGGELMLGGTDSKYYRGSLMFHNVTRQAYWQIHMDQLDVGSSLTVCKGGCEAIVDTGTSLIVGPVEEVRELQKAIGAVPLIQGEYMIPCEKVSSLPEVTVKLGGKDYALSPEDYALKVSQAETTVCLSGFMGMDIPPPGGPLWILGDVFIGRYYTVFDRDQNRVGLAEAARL
How it was run: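 Bovine cathepsin D activity measured in duplicate as hydrolysis of bovine hemoglobin at pH 3.2 and 37 °C, read as net absorbance at 280 nm. Percent inhibition at six inhibitor concentrations; IC50 by nonlinear regression.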

Monkey [2] = assay: Effect of compound on blood pressure in conscious, salt-depleted, normotensive, cynomolgus monkeys after oral administration of 30 mg/kg dose at 2 hours; assay type: functional, Cercopithecidae
Monkey [3] = assay: Effect of compound on blood pressure in conscious, salt-depleted, normotensive, cynomolgus monkeys after oral administration of 30 mg/kg dose at 1 hour; assay type: functional, Cercopithecidae
Monkey [4] = assay: Effect of compound on blood pressure in conscious, salt-depleted, normotensive, cynomolgus monkeys after oral administration of 30 mg/kg dose at 3 hours; assay type: functional, Cercopithecidae

Row | IC50 [1] [µM] | IC50 (Cathepsin D) [µM] | SMILES | also measured
1 | > 1 |  | CC[C@H](C)CNC(=O)C[C@H](O)[C@H](CC(C)C)NC(=O)C(NC(=O)C(Cc1cccc2ccccc12)Cc1cccc2ccccc12)S(C)(=O)=O (stereo partly specified) | 
2 | 0.5 |  | CC[C@H](C)CNC(=O)C[C@H](O)[C@H](CC(C)C)NC(=O)C(NC(=O)C(Cc1cccc2ccccc12)Cc1cccc2ccccc12)NC(C)C (stereo in doubt; 36) | 
3 | 1 |  | CC[C@H](C)CNC(=O)C[C@H](O)[C@H](CC(C)C)NC(=O)C(N)NC(=O)C(Cc1cccc2ccccc12)Cc1cccc2ccccc12 (stereo in doubt; 32) | 
4 | 0.095 |  | CC[C@H](C)CNC(=O)C[C@H](O)[C@H](CC(C)C)NC(=O)C(NC(=O)C(Cc1cccc2ccccc12)Cc1cccc2ccccc12)SC (stereo partly specified) | 
5 | 0.936 |  | CC[C@H](C)CNC(=O)C[C@H](O)[C@H](CC(C)C)NC(=O)C(NC(C)=O)NC(=O)C(Cc1cccc2ccccc12)Cc1cccc2ccccc12 (stereo partly specified) | 
6 | 0.18 |  | CC[C@H](C)CNC(=O)C[C@H](O)[C@H](CC(C)C)NC(=O)C(NC(=O)C(Cc1cccc2ccccc12)Cc1cccc2ccccc12)OC (stereo partly specified) | 
7 | > 1 |  | CC[C@H](C)CNC(=O)C[C@H](O)[C@H](CC(C)C)NC(=O)C(NC(=O)C(Cc1cccc2ccccc12)Cc1cccc2ccccc12)NC(C)C (stereo in doubt; 35) | 
8 | > 1 |  | CC[C@H](C)CNC(=O)C[C@H](O)[C@H](CC(C)C)NC(=O)C(N)NC(=O)C(Cc1cccc2ccccc12)Cc1cccc2ccccc12 (stereo in doubt; 31) | 
9 | 0.615 |  | CC[C@H](C)CNC(=O)C[C@H](O)[C@H](CC(C)C)NC(=O)C(NC(=O)C(Cc1cccc2ccccc12)Cc1cccc2ccccc12)[S+](C)[O-] (stereo partly specified) | 
10 | 0.21 |  | CCNC(NC(=O)C(Cc1cccc2ccccc12)Cc1cccc2ccccc12)C(=O)N[C@@H](CC(C)C)[C@@H](O)CC(=O)NC[C@@H](C)CC (stereo in doubt; 34) | 
11 | > 1 |  | CCNC(NC(=O)C(Cc1cccc2ccccc12)Cc1cccc2ccccc12)C(=O)N[C@@H](CC(C)C)[C@@H](O)CC(=O)NC[C@@H](C)CC (stereo in doubt; 33) | 
12 | 0.31 |  | CC[C@H](C)CNC(=O)C[C@H](O)[C@H](CC(C)C)NC(=O)C(NC(=O)C(Cc1cccc2ccccc12)Cc1cccc2ccccc12)Nc1ccccc1 (stereo partly specified) | 
13 | 0.026 |  | CCOC(NC(=O)C(Cc1cccc2ccccc12)Cc1cccc2ccccc12)C(=O)N[C@@H](CC(C)C)[C@@H](O)CC(=O)NC[C@@H](C)CC (stereo in doubt; 21) | 
14 | > 1 |  | CCOC(NC(=O)C(Cc1cccc2ccccc12)Cc1cccc2ccccc12)C(=O)N[C@@H](CC(C)C)[C@@H](O)CC(=O)NC[C@@H](C)CC (stereo in doubt; 22) | 

The remaining lines, values behind:

Row | SMILES | IC50 [1] [µM] | IC50 (Cathepsin D) [µM] | also measured
15 | CC(C)C[C@H](O)[C@H](O)[C@H](CC1CCCCC1)NC(=O)C(NC(=O)[C@H](Cc1ccccc1)NS(=O)(=O)N1CCOCC1)Sc1cccs1 (stereo partly specified) | 0.013 | 0.47 | Selectivity (Bos taurus): 36.1
16 | CCCOC(NC(=O)[C@H](Cc1ccccc1)NS(=O)(=O)N1CCOCC1)C(=O)N[C@@H](CC1CCCCC1)C(=O)C(F)(F)C(=O)NCCN1CCOCC1 (stereo partly specified) | 0.0021 | 0.131 | Change in BP (Monkey [2]): -10 mmHg; Selectivity (Bos taurus): 65.5; Change in BP (Monkey [3]): -10 mmHg; Change in BP (Monkey [4]): -9 mmHg
17 | C=CCSC(NC(=O)[C@H](Cc1ccccc1)NS(=O)(=O)N1CCOCC1)C(=O)N[C@@H](CC1CCCCC1)[C@@H](O)[C@@H](O)CC(C)C (stereo partly specified) | 0.00017 | 0.0194 | Selectivity (Bos taurus): 118
18 | O=C(C[C@H](O)[C@H](CC1CCCCC1)NC(=O)C(Cc1cnc[nH]1)NC(=O)[C@H](Cc1ccccc1)NS(=O)(=O)N1CCOCC1)NCCN1CCOCC1 (stereo partly specified) |  | > 10 | 
19 | CC(C)C[C@H](O)[C@H](O)[C@H](CC1CCCCC1)NC(=O)C(NC(=O)[C@H](Cc1ccccc1)NS(=O)(=O)N1CCOCC1)OCC(F)(F)F (stereo partly specified) |  | 0.0212 | Change in BP (Monkey [2]): -1 mmHg; Change in BP (Monkey [3]): -1 mmHg; Change in BP (Monkey [4]): -2 mmHg
20 | CCOC(NC(=O)[C@H](Cc1ccccc1)NS(=O)(=O)N1CCOCC1)C(=O)N[C@@H](CC1CCCCC1)[C@@H](O)[C@@H](O)CC(C)C (stereo partly specified) |  | 0.014 | 
21 | CC[C@H](C)CNC(=O)C[C@H](O)[C@H](CC(C)C)NC(=O)C(Cc1c[nH]cn1)NC(=O)C(Cc1cccc2ccccc12)Cc1cccc2ccccc12 (stereo partly specified) | 0.085 |  | 
22 | C=CCN(C)C(NC(=O)[C@H](Cc1ccccc1)NC(=O)OC(C)(C)C)C(=O)N[C@@H](CC1CCCCC1)[C@@H](O)[C@@H](O)CC(C)C (stereo partly specified) |  | 0.0604 | 
23 | CCCOC(NC(=O)[C@H](Cc1ccccc1)NS(=O)(=O)N1CCOCC1)C(=O)N[C@@H](CC1CCCCC1)[C@@H](O)[C@@H](O)CC(C)C (stereo partly specified) |  | 0.022 | 
24 | C=CCOC(NC(=O)[C@H](Cc1ccccc1)NS(=O)(=O)N1CCOCC1)C(=O)N[C@@H](CC1CCCCC1)[C@@H](O)[C@@H](O)CC(C)C (stereo partly specified) | 0.00022 | 0.0105 | 
25 | CC(C)C[C@H](O)[C@H](O)[C@H](CC1CCCCC1)NC(=O)C(Cc1cnc[nH]1)NC(=O)[C@H](Cc1ccccc1)NS(=O)(=O)N1CCOCC1 (stereo partly specified) |  | > 10 | 
26 | CCOC(NC(=O)[C@H](Cc1ccccc1)NS(=O)(=O)N1CCOCC1)C(=O)N[C@@H](CC1CCCCC1)[C@@H](O)CC(=O)NCCN1CCOCC1 (stereo partly specified) |  | > 10 | 
27 | CCSC(NC(=O)[C@H](Cc1ccccc1)NC(=O)OC(C)(C)C)C(=O)N[C@@H](CC1CCCCC1)[C@@H](O)[C@@H](O)CC(C)C (stereo partly specified) | 0.0014 | 0.0281 | Selectivity (Bos taurus): 20.1
28 | C=CCSC(NC(=O)[C@H](Cc1ccccc1)NS(=O)(=O)N1CCOCC1)C(=O)N[C@@H](CC1CCCCC1)[C@@H](O)CC(=O)NCCN1CCOCC1 (stereo partly specified) | 0.0015 | 0.01 | Change in BP (Monkey [2]): -7 mmHg; Selectivity (Bos taurus): 6.7; Change in BP (Monkey [3]): -3 mmHg; Change in BP (Monkey [4]): -6 mmHg
29 | CCCOC(NC(=O)[C@H](Cc1ccccc1)NS(=O)(=O)N1CCOCC1)C(=O)N[C@@H](CC1CCCCC1)[C@@H](O)C(F)(F)C(=O)NCCN1CCOCC1 (stereo partly specified) |  | 0.699 | Change in BP (Monkey [2]): -1 mmHg; Change in BP (Monkey [3]): 3 mmHg; Change in BP (Monkey [4]): -3 mmHg
30 | C#CCOC(NC(=O)[C@H](Cc1ccccc1)NS(=O)(=O)N1CCOCC1)C(=O)N[C@@H](CC1CCCCC1)[C@@H](O)[C@@H](O)CC(C)C (stereo partly specified) | 0.00052 | 0.0801 | Selectivity (Bos taurus): 154
31 | CC[C@H](C)CNC(=O)C[C@H](O)[C@H](CC(C)C)NC(=O)C(NC(=O)C(Cc1cccc2ccccc12)Cc1cccc2ccccc12)Sc1ccccc1 (stereo partly specified) | 0.656 |  | 
32 | CC[C@H](C)CNC(=O)C[C@H](O)[C@H](CC(C)C)NC(=O)C(NC(=O)C(Cc1cccc2ccccc12)Cc1cccc2ccccc12)Oc1ccccc1 (stereo partly specified) | 0.633 |  | 
33 | CCSC(NC(=O)[C@H](Cc1ccccc1)NS(=O)(=O)N1CCOCC1)C(=O)N[C@@H](CC1CCCCC1)[C@@H](O)[C@@H](O)CC(C)C (stereo partly specified) |  | 0.01 | Change in BP (Monkey [2]): -12 mmHg; Change in BP (Monkey [3]): -14 mmHg; Change in BP (Monkey [4]): -16 mmHg
